Shown are actives, neighbours in structure and some others; about 3.5% of the full set was active somewhere.
ABCB1 block: ABCB1 efflux pump inhibitors, primary screen, cell-based, multiplex, flow cytometry, ABCG2 counter-screen; ATP-dependent translocase ABCB1 (Homo sapiens), P08183; CCRF-Adr cells, JC-1 efflux; inhibition, % at 6.6 µM; actives 0.067% (n = 190,000); in the data active = inhibition above about 40%;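 also: higher value means more JC-1 retained so stronger ABCB1 efflux block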
ABCG2 inh: ABCG2 efflux pump inhibitors, primary screen, multiplex with ABCB1, IgMXP3 cells, flow cytometry; Broad substrate specificity ATP-binding cassette transporter ABCG2 (Homo sapiens), Q9UNQ0; JC-1 efflux; inhibition, % at 6.6 µM; actives 0.1% (n = 190,000); AID 1325, 2008;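 active = inhibition above 80%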
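Assay system – ABCG2 IgMXP3 and barcoded ABCB1 CCRF-Adr cell mix · Input – 3 million cells/mL in well · Reagent – JC-1 fluorescent substrate · Compound – single test compound dose, 6.6 µM final · Timing – 10 min exposure at 25 °C with rotation, no wash · Detection – flow cytometry of retained JC-1 fluorescence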
MEKK2mut PB1 HTS: MEK5 binding signal on mutant MEKK2 PB1, primary screen, biochemical, multiplex bead flow cytometry, Alexa488-MEK5; actives 0.35% (n = 290,000); percent response, % at 10 µM; Alexa488-MEK5 binding to MEKK2 mutant; AID 1530, 2009; in the data active = percent response above about 24%, passing the limit was not always enough
WT yeast gro inh: growth inhibition of WT strain, primary screen, mitochondrial fusion inhibitor project, WT and mutant strains, chemical genetic; inhibition, % at 10 µM; mitochondrial fusion phenotypic screen; actives 2.1% (n = 190,000); in the data active = inhibition above about 58%; tested in S. cerevisiae
MEKK3 PB1 HTS: modulators of MEKK3-MEK5 PB1 binding, primary screen, biochemical, wildtype MEKK3, multiplex bead flow cytometry, Alexa488-MEK5 | Mitogen-activated protein kinase kinase kinase 3 (Homo sapiens), Q99759 | bead-based flow cytometry, Alexa488-MEK5 binding to MEKK3; actives lie on both sides; 0 = blocked by unlabeled MEK5, 100 = vehicle | binding response (% of control), % at 10 µM | actives 1.4% (n = 290,000);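 active = binding response more than 3 SD above or below the average of its plate-row segment, actives on both sides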;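 also: Alexa488 bead fluorescence after subtracting the streptavidin-only scavenger bead signal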
MEKK2wt PB1 HTS: modulators of MEK5 binding to wildtype MEKK2, primary screen, biochemical, multiplex bead flow cytometry, Alexa488-MEK5 | AID 1531, 2009 | actives 1.1% (n = 290,000) | Alexa488-MEK5 binding to MEKK2 WT; actives lie on both sides | binding response (% of control), % at 10 µM; in the data active = binding response below about 67% or above about 130%
Hits are given with their value; . = inactive; / = no result given; ! = a repeat was not active; [ ] = dose if it differs, or a comment.

SMILES	ABCB1 block	ABCG2 inh	MEKK2mut PB1 HTS	WT yeast gro inh	MEKK3 PB1 HTS	MEKK2wt PB1 HTS
NS(=O)(=O)c1ccc(N2N=C(c3ccccc3)CC2c2cccc(F)c2)cc1 (configuration not stated)	.	.	.	84.7	.	.
Cc1ccc(NC(=S)NCCC2=CCCCC2)cc1	.	.	.	68	.	.
Cn1c(=O)c(/C=C/c2ccccc2)nc2ccccc21	.	.	.	.	.	.
CC(C)=CCc1c(O)ccc(C(=O)Cc2ccccc2)c1O	.	.	.	81	.	.
CCOC(=O)NC(=O)COC(=O)Cc1cc(OC)c(OC)c(OC)c1	.	.	.	.	.	.
Cc1c(C(=S)Nc2ccccc2)cnn1-c1ccc([N+](=O)[O-])cc1	.	.	.	.	.	4.0
O=C(N/C(=C/c1cccc(Br)c1)c1nc(=S)[nH][nH]1)c1ccccc1	.	.	.	.	.	.
Nc1ccc(Oc2ccc3nc(-c4ccccc4)c(-c4ccc([N+](=O)[O-])cc4)nc3c2)cc1	.	.	.	.	.	.
Cc1ccc(SC(C)C(=O)Nc2ccccc2-c2ccccc2)cc1 (configuration not stated)	.	.	.	78	.	.
CC12CCC(C[N+](C)(C)C1)C2(C)C (configuration not stated)	.	.	91.0	.	.	33.0
CC(C)OCCCN1C(=O)c2[nH]nc(-c3ccccc3O)c2C1c1cccc(Cl)c1 (configuration not stated)	.	.	.	.	138	.
CCCN(CCC)C(=O)CC(c1ccccc1)c1cc(Br)ccc1O (configuration not stated)	.	.	.	76	.	.
Cc1ccc(N2CCC(N3CCN(C)C(CCO)C3)CC2)cc1 (configuration not stated)	/	/	.	/	.	.
COc1ccccc1-n1c(-c2ccccc2)c[n+]2c1CCc1ccccc1-2	.	.	.	63!	.	.
CC(C)c1ccc(/C=N/NC(=O)c2c(Cl)cnn2C)cc1	.	.	.	.	.	.
Cc1cc(N2CCC(C)CC2)nc(-n2nc(C)cc2C)n1	.	.	.	67.4	.	.
CC1CN(c2cc(-c3ccccc3)c3ccccc3n2)CC(C)O1 (configuration not stated)	.	.	.	76	.	.
CCOC(=O)N1CCC(NC(=O)CS(=O)Cc2nc(-c3ccc(Cl)cc3)oc2C)CC1 (configuration not stated)	/	/	.	/	.	.
COc1ccccc1CNC(=O)c1ccc(-c2ccccc2Cl)o1	.	.	.	.	.	.
COc1ccc(NC(=S)NCCSc2ccc(Cl)cc2)c(OC)c1	.	.	.	73.1	.	.
COc1ccc2nc(C)cc(NCc3ccc(F)cc3)c2c1	/	/	/	/	54[inhibitor]	/
Cc1ccc(Sc2ccc(NC(=O)CCl)cc2)cc1C	/	.	.	66	.	.
CSc1nc2ccc(NS(=O)(=O)c3cccc(Cl)c3Cl)cc2s1	.	.	.	80.8	.	.
CC1=NN(C(N)=S)C(=O)C1N=Nc1cccc(Cl)c1 (configuration not stated)	/	/	.	/	.	.
COc1ccc(/C=N/NC(=O)CNC(=O)COc2ccccc2)cc1	.	.	.	.	.	4.0
SMILES	ABCB1 block	ABCG2 inh	MEKK2mut PB1 HTS	WT yeast gro inh	MEKK3 PB1 HTS	MEKK2wt PB1 HTS
COc1ccccc1C1/C(=C(\O)c2ccc3c(c2)OCCO3)C(=O)C(=O)N1Cc1cccnc1 (configuration not stated)	/	/	.	/	.	.
Cc1csc(N2CCN(c3cc4nc(-c5ccncc5)[nH]c4cc3Cl)CC2)n1	/	/	.	/	.	.
CCCCc1ccc(NC(=O)N2CCNC(=O)C2CC(=O)Nc2ccsc2C(=O)OC)cc1 (configuration not stated)	/	/	.	/	.	.
Cc1cc(CC(C)C)n(-c2nc3ccccc3c(=O)n2OCc2ccccc2)n1	.	.	.	65	.	.
O=c1cc2c(nn1Cc1cccc(Cl)c1)-c1ccccc1CC2	.	.	.	81	.	.
O=C(c1ccc(CSc2ccccc2)cc1)N1CCN(c2ccccc2)CC1	.	.	.	70	.	.
COc1ccccc1NS(=O)(=O)c1cccc(NC(=O)Nc2ccc(Cl)cc2)c1	.	.	.	.	.	147
CC(=O)N1CCc2cc(S(=O)(=O)CCC(=O)NCCc3ccc(Cl)cc3)ccc21	/	/	.	/	.	.
CCOc1cc(CNCCc2ccc(S(N)(=O)=O)cc2)ccc1OCc1ccccc1	.	.	.	.	.	.
COc1ccc(NC(=O)c2cccc(N3C(=O)C4C5C=CC(C6CC56)C4C3=O)c2)cc1 (configuration not stated)	/	/	.	/	.	.
CCOc1ccccc1-c1c2cc(O)c(=O)cc-2oc2cc(O)c(O)cc12	.	.	51.0	.	137.0	166.0
CCOC(=O)c1ccc(Oc2nc(NC(C)(C)C)nc(N(C)C)n2)cc1	.	.	.	65.3	.	.
CC(C)(C)c1cc(NC(=O)CSc2nnc(NCc3ccccc3)s2)n(-c2ccccc2)n1	.	.	.	.	.	.
S=c1nc2ccccc2c2nc(-c3ccccc3Cl)[nH]n12	/	/	.	/	.	.
COc1ccc(-n2nc(C)c3c(=O)c4c([nH]c32)CCCC4)cc1	/	/	.	/	.	.
NS(=O)(=O)c1ccc(CCNC(=O)c2ccc(OCC3CCCO3)cc2)cc1 (configuration not stated)	/	/	.	/	.	.
COc1cc(OC)c(NC(=S)Nc2cc(Cl)cc(Cl)c2)cc1Cl	.	.	.	83	.	.
Cn1c(C(=O)N2CCN(c3ccc(Cl)cc3)CC2)cc2c(=O)n(C)c3ccccc3c21	/	/	/	.	/	/
Cc1cc(N2C(=O)CC(N3CCN(C(c4ccccc4)c4ccccc4)CC3)C2=O)no1 (configuration not stated)	.	.	/	.	/	/
Cc1cc(Cl)cc(Cl)c1OCCN1CCCC1	/	/	.	/	.	.
O=C(CSc1cc(Cl)ccc1Cl)NCCCn1ccnc1	/	/	26.0	/	.	.
CCOC(=O)CSC1=C(C#N)C(c2sccc2C)C(C(C)=O)=C(C)N1 (configuration not stated)	.	.	.	.	.	.
Cc1cccc(N2CCN(Cc3nc(-c4cccc(Cl)c4)oc3C)CC2)n1	.	.	.	62	.	.
S=C(Nc1ccccc1)Nc1ccc(Cl)cc1Cl	.	.	.	.	.	.

Screening data as filed in PubChem.
